Consider seven molecules from ChEMBL document CHEMBL1149110, “Identification of 2-[2-[2-(5-bromo-2- methoxyphenyl)-ethyl]-3-fluorophenyl]-4,5-dihydro-1H-imidazole (ML00253764), a small molecule melanocortin 4 receptor antagonist that effectively reduces tumor-induced weight loss in a mouse model” (J Med Chem, 2004).

For test [1], the target named is Melanocortin receptor 4 (Mus musculus, UniProt P56450). The test can be described thus: Competition binding affinity at mice melanocortin 4 receptor using [125I][NDP]-R-MSH as radioligand in a membrane filtration assay. In kind it is cell membranes. An outline of the steps:
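Membrane filtration competition binding at MC4R with 125I-[NDP]-α-MSH as radioligand. Values are averages of at least three measurements, reported ± SD.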

The species entered for test [2] is Mus musculus. The test can be described thus: Functional antagonism measured by inhibition of cAMP production induced by [NDP]-R-MSH in a whole cell assay in mice. The gist of the method:
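Whole-cell functional assay measuring inhibition of cAMP production stimulated by [NDP]-α-MSH. Values are averages of at least three measurements, reported ± SD.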

Sequence of Melanocortin receptor 4 (P56450 whole entry): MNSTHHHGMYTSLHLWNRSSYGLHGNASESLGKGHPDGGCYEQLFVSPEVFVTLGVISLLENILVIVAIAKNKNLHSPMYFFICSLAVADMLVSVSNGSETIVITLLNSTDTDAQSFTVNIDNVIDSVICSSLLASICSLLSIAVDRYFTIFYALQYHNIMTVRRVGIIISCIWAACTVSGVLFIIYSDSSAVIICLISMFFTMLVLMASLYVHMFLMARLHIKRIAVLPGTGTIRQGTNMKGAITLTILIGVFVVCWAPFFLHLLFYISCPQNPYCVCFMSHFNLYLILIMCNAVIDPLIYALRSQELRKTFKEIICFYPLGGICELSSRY

As for `Clc1cc(CSc2ccccc2C2=NCCCN2)c(Cl)s1`, affinity in test [1] was put at a Ki of 2200 nM.
Same read-out and setting: the value for `Fc1cccc(F)c1CSc1ccccc1C1=NCCCN1` was 15800 nM.
`COc1ccc(Br)cc1CCc1ccccc1C1=NCCCN1` returned a Ki in test [1] of 220 nM. Besides, the midpoint of inhibition in test [2], the IC50, lay at 280 nM.
For the molecule `COc1ccc(Br)cc1CCc1c(F)cccc1C1=NCCN1`, the inhibition constant (Ki) in test [1] was 160 nM.
Take `Fc1cccc(Cl)c1CSc1ccccc1C1=NCCCN1`: the affinity in test [1], expressed as Ki, was 2700 nM.
Molecule `COc1ccc(Br)cc1CSc1ccccc1C1=NCCCN1` had a Ki in test [1] of 67 nM. The same molecule displayed an IC50 in test [2] of 270 nM.
Molecule `COc1ccc(Br)cc1CCc1ccccc1C1=NCCN1` registered a Ki in test [1] of 39 nM. Besides, the concentration for half-maximal inhibition (IC50) in test [2] amounted to 450 nM.
